Results on 10 molecules are retold here after ChEMBL document CHEMBL1138362, “Dihydro-alkylthio-benzyl-oxopyrimidines as inhibitors of reverse transcriptase: synthesis and rationalization of the biological data on both wild-type enzyme and relevant clinical mutants” (J Med Chem, 2007).

The first experiment has as its target Human immunodeficiency virus type 1 reverse transcriptase (Human immunodeficiency virus 1) (UniProt Q72547). As to the kind of experiment: Antiviral activity against wild type HIV1 reverse transcriptase.
Details: not given
`Cc1c(Cc2ccc(C#N)cc2)nc(SCc2ccc(C#N)cc2)[nH]c1=O` returned an ID50 of over 20 µM.
Turning to `CCCCc1ccc(CSc2nc(Cc3ccc(C#N)cc3)c(C)c(=O)[nH]2)cc1`, the ID50 is over 20 µM.
In turn, `CCc1c(Cc2c(Cl)cccc2Cl)nc(SCCc2ccc(OC)cc2)[nH]c1=O` returned an ID50 of 0.07 µM.
In the case of `COc1ccc(/C=C/Sc2nc(C(C)c3c(Cl)cccc3Cl)c(C)c(=O)[nH]2)cc1` (stereo not given), the ID50 stood at 0.02 µM.
For the molecule `CCc1c(C(C)c2c(F)cccc2F)nc(SCCOCc2ccc(OC)cc2)[nH]c1=O` (stereo not given), the ID50 stood at 0.741 µM.
As for `Cc1c(Cc2c(F)cccc2F)nc(SCC#Cc2ccc([N+](=O)[O-])cc2)[nH]c1=O`, the ID50 amounted to 0.416 µM.
The molecule `CCc1c(C(C)c2c(F)cccc2F)nc(SC/C=C/c2ccc([N+](=O)[O-])cc2)[nH]c1=O` (stereo not given) displayed an ID50 of 0.009 µM.
Same read-out and setting: as for `CCc1c(Cc2c(Cl)cccc2Cl)nc(SC/C=C/c2ccc(OC)cc2)[nH]c1=O`, the figure is 0.056 µM.
Take `CCc1c(Cc2c(Cl)cccc2Cl)nc(SCc2ccc(OC)cc2)[nH]c1=O`: the ID50 came to 0.032 µM.
Molecule `Cc1c(Cc2c(F)cccc2F)nc(SC/C=C/c2ccc([N+](=O)[O-])cc2)[nH]c1=O` displayed an ID50 of 11.9 µM.

A further experiment deals with Human immunodeficiency virus 1 [K103N]. As to the kind of experiment: Antiviral activity against HIV1 reverse transcriptase K103N mutant.
Details: not given
`Cc1c(Cc2ccc(C#N)cc2)nc(SCc2ccc(C#N)cc2)[nH]c1=O` returned an ID50 of over 20 µM.
`CCCCc1ccc(CSc2nc(Cc3ccc(C#N)cc3)c(C)c(=O)[nH]2)cc1`: the ID50 was over 20 µM.
`CCc1c(Cc2c(Cl)cccc2Cl)nc(SCCc2ccc(OC)cc2)[nH]c1=O` displayed an ID50 of over 20 µM.
Molecule `COc1ccc(/C=C/Sc2nc(C(C)c3c(Cl)cccc3Cl)c(C)c(=O)[nH]2)cc1` (stereo not given) came in with an ID50 of over 20 µM.
For the molecule `CCc1c(C(C)c2c(F)cccc2F)nc(SCCOCc2ccc(OC)cc2)[nH]c1=O` (stereo not given), the ID50 was over 20 µM.
As to `Cc1c(Cc2c(F)cccc2F)nc(SCC#Cc2ccc([N+](=O)[O-])cc2)[nH]c1=O`, the ID50 was over 20 µM.
Consider `CCc1c(C(C)c2c(F)cccc2F)nc(SC/C=C/c2ccc([N+](=O)[O-])cc2)[nH]c1=O` (stereo not given), for which the ID50 is over 20 µM.
The molecule `CCc1c(Cc2c(Cl)cccc2Cl)nc(SC/C=C/c2ccc(OC)cc2)[nH]c1=O` displayed an ID50 of over 20 µM.
Regarding `CCc1c(Cc2c(Cl)cccc2Cl)nc(SCc2ccc(OC)cc2)[nH]c1=O`, the ID50 was found to be 7.6 µM.
As to `Cc1c(Cc2c(F)cccc2F)nc(SC/C=C/c2ccc([N+](=O)[O-])cc2)[nH]c1=O`, the ID50 was over 20 µM.

Another experiment has as its system Human immunodeficiency virus type 1 reverse transcriptase (Human immunodeficiency virus 1), Q72547 [Y181I]. The experiment can be described thus: Antiviral activity against HIV1 reverse transcriptase Y181I mutant.
Details: not given
Turning to `Cc1c(Cc2ccc(C#N)cc2)nc(SCc2ccc(C#N)cc2)[nH]c1=O`, the ID50 is over 20 µM.
As for `CCCCc1ccc(CSc2nc(Cc3ccc(C#N)cc3)c(C)c(=O)[nH]2)cc1`, the ID50 was over 20 µM.
The same measure, in the same setting: to `CCc1c(Cc2c(Cl)cccc2Cl)nc(SCCc2ccc(OC)cc2)[nH]c1=O` belongs over 20 µM; to `COc1ccc(/C=C/Sc2nc(C(C)c3c(Cl)cccc3Cl)c(C)c(=O)[nH]2)cc1` (stereo not given), over 20 µM.
`CCc1c(C(C)c2c(F)cccc2F)nc(SCCOCc2ccc(OC)cc2)[nH]c1=O` (stereo not given): the ID50 stood at 0.27 µM.
Still for that read-out and setting: as for `Cc1c(Cc2c(F)cccc2F)nc(SCC#Cc2ccc([N+](=O)[O-])cc2)[nH]c1=O`, the figure is over 20 µM; as for `CCc1c(C(C)c2c(F)cccc2F)nc(SC/C=C/c2ccc([N+](=O)[O-])cc2)[nH]c1=O` (stereo not given), over 20 µM; as for `CCc1c(Cc2c(Cl)cccc2Cl)nc(SC/C=C/c2ccc(OC)cc2)[nH]c1=O`, over 20 µM.
Molecule `CCc1c(Cc2c(Cl)cccc2Cl)nc(SCc2ccc(OC)cc2)[nH]c1=O` yielded an ID50 of over 20 µM.
`Cc1c(Cc2c(F)cccc2F)nc(SC/C=C/c2ccc([N+](=O)[O-])cc2)[nH]c1=O` had an ID50 of over 20 µM.

For the next experiment, the system named is Human immunodeficiency virus 1. The experiment can be described thus: Antiviral activity against wild type HIV1 NL4-3 in MT4 cells after 5 days by MTT method. The format is functional, organism-based. Conditions: Human immunodeficiency virus 1, NL4-3, MT4, 120 h. The essentials: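 MT-4 lymphoid cells, infected with HIV-1 or mock-infected (for cytotoxicity), held with a range of drug concentrations; viable cells scored at day 5 post-infection by tetrazolium (MTT) colorimetry.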
Turning to `Cc1c(Cc2ccc(C#N)cc2)nc(SCc2ccc(C#N)cc2)[nH]c1=O`, the EC50 is over 67.2 µM.
On to `CCCCc1ccc(CSc2nc(Cc3ccc(C#N)cc3)c(C)c(=O)[nH]2)cc1`, for which the EC50 came out at 4.57 µM.
In turn, `CCc1c(Cc2c(Cl)cccc2Cl)nc(SCCc2ccc(OC)cc2)[nH]c1=O` came in with an EC50 of 0.0013 µM.
On the same count and under the same terms, to `COc1ccc(/C=C/Sc2nc(C(C)c3c(Cl)cccc3Cl)c(C)c(=O)[nH]2)cc1` (stereo not given) belongs 16.2 µM; to `CCc1c(C(C)c2c(F)cccc2F)nc(SCCOCc2ccc(OC)cc2)[nH]c1=O` (stereo not given), 3.89 µM.
Molecule `Cc1c(Cc2c(F)cccc2F)nc(SCC#Cc2ccc([N+](=O)[O-])cc2)[nH]c1=O` displayed an EC50 of 40.1 µM.
`CCc1c(C(C)c2c(F)cccc2F)nc(SC/C=C/c2ccc([N+](=O)[O-])cc2)[nH]c1=O` (stereo not given) registered an EC50 of 0.0004 µM.
For `CCc1c(Cc2c(Cl)cccc2Cl)nc(SC/C=C/c2ccc(OC)cc2)[nH]c1=O`, the EC50 was determined as 0.0015 µM.
Molecule `CCc1c(Cc2c(Cl)cccc2Cl)nc(SCc2ccc(OC)cc2)[nH]c1=O` had an EC50 of 0.0022 µM.
With `Cc1c(Cc2c(F)cccc2F)nc(SC/C=C/c2ccc([N+](=O)[O-])cc2)[nH]c1=O`, the EC50 amounted to 0.26 µM.

The subject of a further experiment is Human immunodeficiency virus 1. As to the kind of experiment: Antiviral activity against HIV1 with reverse transcriptase K103N mutation in MT4 cells after 5 days by MTT method. The format is functional, organism-based. Conditions: Human immunodeficiency virus 1, MT4, 120 h. The essentials:
(§1)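 MT-4 cells from the NIH AIDS Reagent Program were infected with mutant HIV-1 (K103N or Y188L, from the MRC Centralised Facility) in the presence of graded drug concentrations. Mock-infected cells were used for cytotoxicity. Viable cells were counted by MTT colorimetry at day 5 post-infection.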
As to `Cc1c(Cc2ccc(C#N)cc2)nc(SCc2ccc(C#N)cc2)[nH]c1=O`, the EC50 is over 67.2 µM.
The molecule `CCCCc1ccc(CSc2nc(Cc3ccc(C#N)cc3)c(C)c(=O)[nH]2)cc1` registered an EC50 of over 79.9 µM.
With `CCc1c(Cc2c(Cl)cccc2Cl)nc(SCCc2ccc(OC)cc2)[nH]c1=O`, the EC50 is 6.81 µM.
The same measure, in the same setting: to `COc1ccc(/C=C/Sc2nc(C(C)c3c(Cl)cccc3Cl)c(C)c(=O)[nH]2)cc1` (stereo not given) belongs over 55.9 µM.
As to `CCc1c(C(C)c2c(F)cccc2F)nc(SCCOCc2ccc(OC)cc2)[nH]c1=O` (stereo not given), the EC50 was over 54.4 µM.
On the same count and under the same terms, as for `Cc1c(Cc2c(F)cccc2F)nc(SCC#Cc2ccc([N+](=O)[O-])cc2)[nH]c1=O`, the figure is over 58.6 µM; as for `CCc1c(C(C)c2c(F)cccc2F)nc(SC/C=C/c2ccc([N+](=O)[O-])cc2)[nH]c1=O` (stereo not given), over 5.75 µM; as for `CCc1c(Cc2c(Cl)cccc2Cl)nc(SC/C=C/c2ccc(OC)cc2)[nH]c1=O`, over 0.19 µM.
The same measure, in the same setting: to `CCc1c(Cc2c(Cl)cccc2Cl)nc(SCc2ccc(OC)cc2)[nH]c1=O` belongs 6.99 µM; to `Cc1c(Cc2c(F)cccc2F)nc(SC/C=C/c2ccc([N+](=O)[O-])cc2)[nH]c1=O`, over 11.7 µM.

The test system of the next experiment is Human immunodeficiency virus 1. As to the kind of experiment: Antiviral activity against HIV1 with reverse transcriptase Y181C mutation in MT4 cells after 5 days by MTT method. The format is functional, organism-based. Conditions: Human immunodeficiency virus 1, MT4, 120 h.
Turning to `Cc1c(Cc2ccc(C#N)cc2)nc(SCc2ccc(C#N)cc2)[nH]c1=O`, the EC50 is over 67.2 µM.
The molecule `CCCCc1ccc(CSc2nc(Cc3ccc(C#N)cc3)c(C)c(=O)[nH]2)cc1` yielded an EC50 of over 79.9 µM.
As to `CCc1c(Cc2c(Cl)cccc2Cl)nc(SCCc2ccc(OC)cc2)[nH]c1=O`, a half-maximal effect (EC50) was put at 3.85 µM.
Take `COc1ccc(/C=C/Sc2nc(C(C)c3c(Cl)cccc3Cl)c(C)c(=O)[nH]2)cc1` (stereo not given): the EC50 was over 55.9 µM.
Molecule `CCc1c(C(C)c2c(F)cccc2F)nc(SCCOCc2ccc(OC)cc2)[nH]c1=O` (stereo not given) registered an EC50 of over 54.4 µM.
In turn, `Cc1c(Cc2c(F)cccc2F)nc(SCC#Cc2ccc([N+](=O)[O-])cc2)[nH]c1=O` yielded an EC50 of over 58.6 µM.
Still for that read-out and setting: as for `CCc1c(C(C)c2c(F)cccc2F)nc(SC/C=C/c2ccc([N+](=O)[O-])cc2)[nH]c1=O` (stereo not given), the figure is over 5.75 µM; as for `CCc1c(Cc2c(Cl)cccc2Cl)nc(SC/C=C/c2ccc(OC)cc2)[nH]c1=O`, over 0.19 µM; as for `CCc1c(Cc2c(Cl)cccc2Cl)nc(SCc2ccc(OC)cc2)[nH]c1=O`, 0.83 µM.
On the same count and under the same terms, to `Cc1c(Cc2c(F)cccc2F)nc(SC/C=C/c2ccc([N+](=O)[O-])cc2)[nH]c1=O` belongs over 11.7 µM.

The test system of a further experiment is Human immunodeficiency virus 1. The experiment can be described thus: Antiviral activity against HIV1 with reverse transcriptase Y188L mutation in MT4 cells after 5 days by MTT method. It counts as functional, organism-based. Conditions: Human immunodeficiency virus 1, MT4, 120 h. Put shortly:
as §1
`Cc1c(Cc2ccc(C#N)cc2)nc(SCc2ccc(C#N)cc2)[nH]c1=O` displayed a half-maximal effective concentration (EC50) of over 67.2 µM.
Molecule `CCCCc1ccc(CSc2nc(Cc3ccc(C#N)cc3)c(C)c(=O)[nH]2)cc1` gave an EC50 of over 79.9 µM.
Consider `CCc1c(Cc2c(Cl)cccc2Cl)nc(SCCc2ccc(OC)cc2)[nH]c1=O`, for which the EC50 is over 11.1 µM.
The molecule `COc1ccc(/C=C/Sc2nc(C(C)c3c(Cl)cccc3Cl)c(C)c(=O)[nH]2)cc1` (stereo not given) registered an EC50 of over 55.9 µM.
Regarding `CCc1c(C(C)c2c(F)cccc2F)nc(SCCOCc2ccc(OC)cc2)[nH]c1=O` (stereo not given), the EC50 was over 54.4 µM.
Turning to `Cc1c(Cc2c(F)cccc2F)nc(SCC#Cc2ccc([N+](=O)[O-])cc2)[nH]c1=O`, the EC50 was over 58.6 µM.
`CCc1c(C(C)c2c(F)cccc2F)nc(SC/C=C/c2ccc([N+](=O)[O-])cc2)[nH]c1=O` (stereo not given): the EC50 was 1.94 µM.
Still for that read-out and setting: to `CCc1c(Cc2c(Cl)cccc2Cl)nc(SC/C=C/c2ccc(OC)cc2)[nH]c1=O` belongs over 0.19 µM; to `CCc1c(Cc2c(Cl)cccc2Cl)nc(SCc2ccc(OC)cc2)[nH]c1=O`, over 57.5 µM.
With `Cc1c(Cc2c(F)cccc2F)nc(SC/C=C/c2ccc([N+](=O)[O-])cc2)[nH]c1=O`, the EC50 is over 11.7 µM.
